# High-throughput results from PubChem.
# Most compounds without a hit are left out; they make up all but 1.1% or so of the library.
# Diaphorase act = compounds boosting diaphorase resazurin reduction – biochemical, uHTS, resorufin fluorescence, counter-screen for diaphorase-coupled primary assays, primary screen. Diaphorase/resazurin coupled assay, 16 min; hits give high values; 1 = vehicle wells, 0 = NADH-free wells. activation factor at 20 µM. actives 0.005% (n = 190,000);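 active = diaphorase activity raised at least twofold by the compound at 20 µM; inactive = activation factor below 2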
#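 Material: purified diaphorase enzyme from Clostridium kluyveri / Medium: HEPES pH 7.4 buffer with MgCl2 and Tween 20 / Schedule: enzyme reaction of 16 min at room temperature / Measured by: resorufin fluorescence, excitation 544 nm, emission 590 nm / Evaluation: rise in resorufin formation, marking diaphorase activation or chemical reduction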
# G6PDH CS = L. mesenteroides G6PDH inhibitors, counter-screen for G6PDH-coupled screening assays, biochemical, Leuconostoc mesenteroides enzyme | glucose-6-phosphate dehydrogenase [Leuconostoc mesenteroides] | Purified L. mesenteroides G6PDH, diaphorase/resazurin coupled fluorescence, 45 min | inhibition, % at 5 µM | actives 0.12% (n = 200,000) | AID 1020, 2008; in the data active = inhibition above about 50%
# PMI act satM6P = human PMI activators, high substrate, primary screen, biochemical, fluorescence intensity, near-saturating mannose 6-phosphate; Mannose-6-phosphate isomerase (Homo sapiens), P34949; coupled PMI enzyme assay, resazurin fluorescence, 20 min; hits give high values; 1 = untreated enzyme, 0 = substrate-free blank; activation factor at 20 µM; actives 0.34% (n = 190,000);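 active = activation factor of 2 or more at 20 µM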
# Target sequence (P34949 whole entry, looked up): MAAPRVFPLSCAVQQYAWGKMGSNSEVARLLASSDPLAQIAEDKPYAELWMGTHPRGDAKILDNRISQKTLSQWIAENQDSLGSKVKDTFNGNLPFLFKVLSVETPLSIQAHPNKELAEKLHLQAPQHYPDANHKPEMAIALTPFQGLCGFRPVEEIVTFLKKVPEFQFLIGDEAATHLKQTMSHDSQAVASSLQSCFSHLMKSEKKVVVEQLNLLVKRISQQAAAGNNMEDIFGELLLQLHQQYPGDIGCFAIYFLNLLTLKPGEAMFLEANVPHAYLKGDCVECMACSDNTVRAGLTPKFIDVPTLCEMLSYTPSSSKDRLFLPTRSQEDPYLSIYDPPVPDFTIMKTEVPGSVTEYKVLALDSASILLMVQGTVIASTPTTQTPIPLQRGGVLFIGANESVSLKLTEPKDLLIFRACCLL
#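 Test system – human PMI in coupled enzyme assay · Timing – 20 min incubation at room temperature · Detection – Diaphorase-driven resazurin-to-resorufin fluorescence, excitation 544, emission 590 nm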
# Diaph inh CS = diaphorase inhibitors and chemical oxidizers, primary screen, counter-screen for diaphorase-coupled primary assays, biochemical, uHTS, resorufin fluorescence. diaphorase resazurin-to-resorufin fluorescence, NADH, 16 min; bacterial (C. kluyveri) enzyme, not human. inhibition, % at 20 µM. actives 0.69% (n = 190,000);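 active = primary screen inhibition at 20 µM above a set limit, cut at about 50% in these data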;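 also: plate controls were DMSO with full reaction for no effect and wells lacking NADH for full effect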
#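 Test system: diaphorase enzyme from Clostridium kluyveri; amount: diaphorase at 0.14 U/mL in enzyme working solution; detection: fluorescence of resorufin formed from resazurin, Ex 544/Em 590 nm; times: reaction incubation of 16 min at room temperature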
# PMI activator = activators of human PMI, primary screen, biochemical, fluorescence intensity, near-Km mannose 6-phosphate. actives 0.005% (n = 190,000). Mannose-6-phosphate isomerase (Homo sapiens), P34949. AID 1214, 2008. activation factor at 20 µM. purified human PMI, coupled resazurin fluorescence, 20 min; hits give high values; 1 = vehicle control, 0 substrate-free wells;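 active = activation factor of 2 or more at 20 µM, relative to plate controls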
# * marks the source's active call; other numbers are inactive results.
SMILES,Diaphorase act,G6PDH CS,PMI act satM6P,Diaph inh CS,PMI activator
Cc1ccc(-n2nnc3c(SCC(=O)NCc4ccco4)ncnc32)cc1,0.4,0.0,0.7,57.3*,0.9
COn1c(C)c(C(C)=O)c2c3nonc3ccc21,0.5,42.0,0.4,53.2*,0.5
CN1CCN(C2=C(Cl)C(=O)N(C3CCCCC3)C2=O)CC1,0.8,0.3,0.9,20.2,1
Cc1cc(-c2n[nH]c(=S)n2/N=C/c2ccc(C)s2)n[nH]1,0.7,-2.1,1,31.5,0.9
CCOC(=O)c1ccc(NC(=O)c2c(NC(=O)CCC(=O)O)sc3c2CCCCC3)cc1,0.8,-0.6,1.9,21.4,1.4
COc1cc(-c2nc(CN(C)Cc3nnc(C)o3)c(C)o2)ccc1F,0.9,-1.7,1,9.4,1
CN1CCc2cccc3c2[C@@H]1Cc1ccc(O)c(O)c1-3,0.3,40.2,0.5,69.0*,0.4
CCOC(=O)c1c2ccc(OCC(=O)N/N=C/c3ccc(Cl)cc3)cc2n2ccccc12,0.8,34.7,0.5,21.1,0.7
O=C(c1ccccc1Sc1ccc([N+](=O)[O-])cc1Cl)N1CCOCC1,0.9,6.8,2.1*,5.5,1.7
Cc1c(C(=O)O)cccc1-c1ccc(/C=N/Nc2ccc(Br)cc2)o1,0.8,5.0,2.2*,16.1,1.6
CN(C)c1ccc2c(O)cc(=O)n(C)c2c1,0.4,6.8,0.4,60.4*,0.5
Cc1ccc(N2C(=O)CC(N3CCN/C3=C3\CC/C(=C\c4ccccc4)C3=O)C2=O)cc1 (stereo not given),1.1,8.8,1,-7.1,1
NC(=O)/C(=N\O)c1ccccc1,0.9,2.5,1,9.9,1
CCN(C(=O)COC(=O)c1[nH]c(=O)[nH]c(=O)c1N)c1ccccc1,1,4.3,1.2,1.1,1.2
O=C(CC1c2ccccc2Oc2ccccc21)N1CCN(c2ccccn2)CC1,1,3.6,1,0.3,0.9
COC(=O)C1=C(C)N(C)C(C)=C(C(=O)OC)C1c1ccccn1,0.9,10.6,0.9,10.9,1
O=[N+]([O-])c1cc(/C=N\Nc2nccs2)ccc1O,0.1,3.5,0.9,89.8*,0.9
CCn1cc2c(c1-c1cccc(C)c1)c(=O)n(C)c(=O)n2C,0.7,4.3,2.1*,27.2,1.5
Cc1cc(Cl)ccc1OC(C)C(=O)NCCCn1ccnc1 (stereo not given),1,6.3,1,-2.7,1.1
O=C1/C(=C/c2ccc(O)c(O)c2)SC(=S)N1Nc1ccccc1,0.4,4.2,0.8,56.1*,0.5
O=C(Nc1ccc2nc(-c3ccco3)c(-c3ccco3)nc2c1)N1CCCCCC1,0.1,-10.2,1,93.7*,0.8
COc1ccc(NC(=O)CSc2nc(-c3ccncc3)nn2CC(=O)N2CCCC2)cc1,0.7,7.3,0.9,25.2,1.1
CC(C)c1ccc(/C=N/Nc2cc(N3CCOCC3)nc(N3CCOCC3)n2)cc1,0.4,24.3,0.3,63.0*,0.2
Cc1cccc(/C=N/NC(=O)C(C)Nc2cccc3ccccc23)n1 (stereo not given),0.7,50.0*,1.7,27.7,1.3
CCOC(=O)c1c(NC(=S)Nc2ccc(Cl)cc2)sc(C)c1C,0.9,4.2,1,8.0,1
SMILES,Diaphorase act,G6PDH CS,PMI act satM6P,Diaph inh CS,PMI activator
CSc1nc(O)c(/C=C2\C=Nc3ccccc32)[nH]1,0.8,9.0,1,21.2,1
CCOC(=O)c1cc2c(=O)n3ccccc3nc2n(Cc2ccco2)c1=NC(=O)c1ccc(OC)cc1,0.7,7.6,0.7,34.9,1.1
COn1c2c(c3c4nonc4ccc31)CCCC2,0.7,47.0,0.7,34.0,0.6
Cc1cc(N2CCOCC2)ccc1/C=C\[N+](=O)[O-],0.9,-0.8,0.9,12.3,0.9
COc1ccccc1/C=C/C=N/n1c(-c2ccncc2)n[nH]c1=S,0.3,5.1,0.9,65.4*,0.8
CCOc1ccccc1NC(=O)c1c(NC(=O)CCC(=O)O)sc2c1CCCCC2,0.8,7.3,2.1*,15.3,1.6
Cc1ccc(CNC(=O)c2ccc3c(=O)[nH]c4c(C(=O)NCC5CCCO5)sc(=S)n4c3c2)cc1 (stereo not given),0.2,4.7,0.9,78.7*,0.9
Cn1nnc2c(sc3nc(N4CCOCC4)c4c(c32)CCCC4)c1=O,0.8,-41.6,0.9,17.7,0.9
COc1cccc(NC(=S)NN=C2CCC(C(C)(C)C)CC2)c1 (stereo not given),1,3.1,2.1*,3.8,1.5
COc1cccc(C2SCC(=O)N2c2ccc(Br)cc2)c1OC (stereo not given),1,5.2,2.2*,3.4,1.7
Cc1noc(C)c1COC(=O)[C@@H](NC(=O)c1ccccc1)C(C)C,1,4.9,1.1,-2.1,1.1
Cc1ccc(C(=O)C2(C)C3c4cc(Br)ccc4OC(=O)C32C(=O)c2ccco2)cc1 (stereo not given),0.7,3.0,0.8,30.0,0.8
Oc1ccc(/C=N/N=C(c2ccccc2)c2ccccc2)c(O)c1O,0.3,-28.1,0.4,75.0*,0.3
COc1ccc(/C=N/Nc2nc(N3CCCC3)nc(N3CCCC3)n2)cc1O,0.9,10.3,1.1,5.7,1.1
O=C(C1=C[C@H](c2ccc(C(F)(F)F)cc2)C[C@H](OCc2ccc(CO)cc2)O1)N1CCCCCCC1,0.5,13.1,0.8,50.5*,0.8
Cc1cc2cc(C(c3nnnn3CC3CCCO3)N3CCCc4ccccc43)c(=O)[nH]c2cc1C (stereo not given),0.5,22.0,0.8,49.6,0.6
CCOC(=O)c1ccc(N=C2SC(C(=O)NCCc3ccccc3)CC(=O)N2C)cc1 (stereo not given),0.5,-8.2,0.9,53.5*,0.9
C=C1c2cc(C)ccc2NC(=O)N1c1ccccc1,1,10.6,2.9*,4.9,1.8
COc1ccc2c(c1)-c1nc(/N=C/c3c(O)ccc4ccccc34)sc1CC2,0.5,37.5,0.2,49.6,0.2
CSc1nc2oc3c(c2c2nncn12)CC(C)(C)SC3,1,7.2,2.6*,-3.5,1.4
CC1=C(C#N)C(=O)NC(=O)/C1=C\c1ccc(-c2cc(C)c(C)cc2[N+](=O)[O-])o1,0.4,27.5,0.5,60.9*,1
CCC(O)CC(C(=O)NNc1ccccc1)C(=O)NNc1ccccc1 (stereo not given),1,2.7,2.8*,-0.2,1.8
Cn1c(=O)[nH]c(=O)c2c1nc(Br)n2C/C=N/Nc1ccccc1,1.1,11.6,3*,-14.0,2*
CC(Nc1cccc2ccccc12)C(=O)N/N=C/c1ccc([N+](=O)[O-])cc1 (stereo not given),0.8,-1.3,0.6,16.8,0.8
COc1ccc(C2CC(c3cccs3)=NN2c2nc(-c3ccccc3)cs2)cc1OC (stereo not given),1,-22.3,2.1*,4.1,1.6
O=C1c2ccccc2C(=O)N1CCCCN(C(=O)c1cc2ccccc2oc1=O)c1ccc(F)cc1F,0.9,10.6,1,9.4,0.9
